# Test results taken from ChEMBL document CHEMBL1145344, “Brunsvicamides A-C: sponge-related cyanobacterial peptides with Mycobacterium tuberculosis protein tyrosine phosphatase inhibitory activity” (J Med Chem, 2006).
# pIC50: −log10 of the molar value.
# Legend:
# [1] = target: T1, Tyrosine-protein phosphatase non-receptor type 1 (Homo sapiens, UniProt P18031); test: Inhibition of PTP1b
# T1 sequence (P18031 whole entry): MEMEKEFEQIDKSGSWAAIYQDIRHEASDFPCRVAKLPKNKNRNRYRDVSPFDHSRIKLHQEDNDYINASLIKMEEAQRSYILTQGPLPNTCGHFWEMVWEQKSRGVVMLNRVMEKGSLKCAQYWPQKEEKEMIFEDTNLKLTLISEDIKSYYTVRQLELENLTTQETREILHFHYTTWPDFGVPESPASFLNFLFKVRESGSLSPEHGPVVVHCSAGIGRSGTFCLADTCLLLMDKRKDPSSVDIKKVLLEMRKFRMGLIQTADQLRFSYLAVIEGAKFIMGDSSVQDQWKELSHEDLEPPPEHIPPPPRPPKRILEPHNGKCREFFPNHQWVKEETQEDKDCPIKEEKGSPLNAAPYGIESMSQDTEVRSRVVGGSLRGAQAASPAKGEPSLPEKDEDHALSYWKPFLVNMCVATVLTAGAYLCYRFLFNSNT
# Procedure, shortened: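 PTP1b pre-incubated 10-15 min with inhibitor (2-fold series, 100 down to 3.125 µM) in 25 mM HEPES, 50 mM NaCl, 2.5 mM EDTA, 2 mM DTE, 0.025% NP-40. Reaction started with 1 mM p-nitrophenyl phosphate. Velocity from the A405 slope relative to an inhibitor-free control, quadruplicates. IC50 by linear extrapolation of velocity versus log concentration, with 100 µM as the upper limit.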
# [2] = target: T2, Tyrosine-protein phosphatase non-receptor type 11 (Homo sapiens, UniProt Q06124); test: Inhibition of SHP2
# T2 sequence (Q06124 whole entry): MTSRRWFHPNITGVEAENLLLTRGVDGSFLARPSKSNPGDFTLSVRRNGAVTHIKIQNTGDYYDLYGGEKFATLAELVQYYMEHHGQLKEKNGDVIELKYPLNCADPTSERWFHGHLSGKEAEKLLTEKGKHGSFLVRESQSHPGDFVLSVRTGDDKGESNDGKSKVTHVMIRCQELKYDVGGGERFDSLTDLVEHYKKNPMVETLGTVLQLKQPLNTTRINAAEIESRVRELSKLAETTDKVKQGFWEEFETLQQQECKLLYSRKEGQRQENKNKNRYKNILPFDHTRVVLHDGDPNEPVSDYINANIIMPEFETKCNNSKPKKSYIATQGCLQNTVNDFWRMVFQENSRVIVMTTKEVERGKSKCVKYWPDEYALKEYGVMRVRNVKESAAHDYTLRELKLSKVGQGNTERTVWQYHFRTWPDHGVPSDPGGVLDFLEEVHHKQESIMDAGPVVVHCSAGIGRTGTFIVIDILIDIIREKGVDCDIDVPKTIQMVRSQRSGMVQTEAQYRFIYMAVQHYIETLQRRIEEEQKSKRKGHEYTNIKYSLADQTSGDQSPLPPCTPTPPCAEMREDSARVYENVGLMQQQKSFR
# Procedure, shortened: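 SHP2 pre-incubated 10-15 min with a 2-fold inhibitor series (100-3.125 µM) in buffer with 2 mM DTE and 0.025% NP-40. Reaction used 1 mM p-nitrophenyl phosphate. Enzyme was set to give 1-2 OD405/h. Velocity was taken from the A405 slope, with quadruplicate wells. IC50 came from linear extrapolation against log concentration.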
# [3] = target: T3, M-phase inducer phosphatase 1 (Homo sapiens, UniProt P30304); test: Inhibition of CDC25a
# T3 sequence (P30304 whole entry): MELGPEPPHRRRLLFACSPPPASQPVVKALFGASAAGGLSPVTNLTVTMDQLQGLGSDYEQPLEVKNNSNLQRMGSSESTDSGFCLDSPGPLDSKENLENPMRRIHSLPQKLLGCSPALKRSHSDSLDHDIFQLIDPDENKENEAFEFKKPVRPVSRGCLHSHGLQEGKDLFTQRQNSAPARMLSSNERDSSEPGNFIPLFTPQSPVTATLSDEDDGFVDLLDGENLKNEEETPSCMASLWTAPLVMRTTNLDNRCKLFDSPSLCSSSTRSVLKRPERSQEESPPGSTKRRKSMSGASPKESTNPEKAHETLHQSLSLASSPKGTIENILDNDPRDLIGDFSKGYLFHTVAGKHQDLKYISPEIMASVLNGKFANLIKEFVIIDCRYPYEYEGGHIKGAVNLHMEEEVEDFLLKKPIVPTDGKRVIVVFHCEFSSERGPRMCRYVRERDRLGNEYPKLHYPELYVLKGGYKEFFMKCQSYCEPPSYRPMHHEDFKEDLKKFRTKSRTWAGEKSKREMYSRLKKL
# Procedure, shortened: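 Recombinant CDC25A, pre-incubated 10-15 min with inhibitor in 50 mM Tris, 50 mM NaCl, 0.1 mM EDTA, 2 mM DTE, 0.025% NP-40. Started with p-nitrophenyl phosphate at 50 mM final. Inhibitor at 100-3.125 µM in 2-fold steps. Rate was taken from the A405 slope versus an uninhibited control, in quadruplicate. IC50 came from linear extrapolation against log concentration.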
# [4] = target: Dual specificity protein phosphatase 3 (Homo sapiens, UniProt P51452); test: Inhibition of VHR
# Sequence of Dual specificity protein phosphatase 3 (P51452 whole entry): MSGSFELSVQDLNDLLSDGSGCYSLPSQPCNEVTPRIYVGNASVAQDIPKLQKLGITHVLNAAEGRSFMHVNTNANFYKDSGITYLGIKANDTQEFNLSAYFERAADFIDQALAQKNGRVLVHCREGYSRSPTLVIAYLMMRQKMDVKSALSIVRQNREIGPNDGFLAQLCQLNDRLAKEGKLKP
# Procedure, shortened: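 VHR in 25 mM MOPS, 5 mM EDTA, 2 mM DTE, 0.025% NP-40, pre-incubated 10-15 min with inhibitor at 100-3.125 µM (2-fold). Reaction started with 1 mM p-nitrophenyl phosphate. Rate from the A405 slope versus control, in quadruplicate. IC50 was derived by linear extrapolation of velocity against log inhibitor concentration.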
# [5] = target: T4, Low molecular weight protein-tyrosine phosphatase A (Mycobacterium tuberculosis, UniProt P9WIA1); test: Inhibition of Mycobacterium tuberculosis ptpA
# T4 sequence (P9WIA1 whole entry): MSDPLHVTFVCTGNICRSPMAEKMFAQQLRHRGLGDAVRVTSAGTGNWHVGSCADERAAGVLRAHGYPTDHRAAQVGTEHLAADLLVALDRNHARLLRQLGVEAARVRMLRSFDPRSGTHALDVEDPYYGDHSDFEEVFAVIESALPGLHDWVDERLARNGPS
# Procedure, shortened: (§1)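 MptpA or MptpB was expressed in E. coli BL21(DE3) with 1 mM IPTG for 4 h at 25 °C, then purified by Ni-NTA and Superdex 75 gel filtration. Enzyme was pre-incubated 10-15 min with inhibitor (100-3.125 µM, 2-fold) in 25 mM HEPES, 50 mM NaCl, 2.5 mM EDTA, 2 mM DTE, 0.025% NP-40. Reaction used 1 mM p-nitrophenyl phosphate, read as A405 slope, quadruplicate, IC50 from log-concentration extrapolation.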
# [6] = target: T5, Phosphotyrosine-protein phosphatase PTPB (Mycobacterium tuberculosis, UniProt P96830); test: Inhibition of Mycobacterium tuberculosis ptpb; procedure, shortened: as §1
# T5 sequence (P96830 whole entry): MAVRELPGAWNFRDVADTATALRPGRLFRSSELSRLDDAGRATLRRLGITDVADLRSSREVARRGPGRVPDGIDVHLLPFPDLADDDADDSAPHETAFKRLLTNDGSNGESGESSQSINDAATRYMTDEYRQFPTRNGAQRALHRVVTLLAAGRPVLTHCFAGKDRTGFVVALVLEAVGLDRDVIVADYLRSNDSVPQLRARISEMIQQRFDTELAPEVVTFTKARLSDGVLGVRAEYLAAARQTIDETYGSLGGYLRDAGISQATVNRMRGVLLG
Compound,pIC50 [1],pIC50 [2],pIC50 [3],pIC50 [4],pIC50 [5],pIC50 [6]
CC[C@H](C)[C@H](NC(=O)N[C@H]1CCCCNC(=O)[C@H](Cc2ccccc2)NC(=O)[C@H](Cc2c[nH]c3ccccc23)N(C)C(=O)[C@H](CC(C)C)NC(=O)[C@H](C(C)C)NC1=O)C(=O)O [BRUNSVICAMIDE A],< 4.00,< 4.00,,,,
CC[C@H](C)[C@H](NC(=O)N[C@H]1CCCCNC(=O)[C@H](Cc2ccccc2)NC(=O)[C@H](Cc2c[nH]c3ccccc23)N(C)C(=O)[C@H](CC(C)C)NC(=O)[C@H]([C@@H](C)CC)NC1=O)C(=O)O,< 4.00,< 4.00,,,,
CC[C@H](C)[C@H](NC(=O)N[C@@H]1CCCCNC(=O)[C@H](Cc2ccccc2)NC(=O)[C@H](Cc2c[nH]c3ccccc23)N(C)C(=O)[C@H](CC(C)C)NC(=O)[C@H](C(C)C)NC1=O)C(=O)O [BRUNSVICAMIDE A],,,< 4.00,< 4.00,< 4.00,4.19
CC[C@H](C)[C@H](NC(=O)N[C@@H]1CCCCNC(=O)[C@H](Cc2ccccc2)NC(=O)[C@H](Cc2c[nH]c3ccccc23)N(C)C(=O)[C@H](CC(C)C)NC(=O)[C@H]([C@@H](C)CC)NC1=O)C(=O)O,,,< 4.00,< 4.00,< 4.00,5.14
